Common to all, as to format: functional, cell-based
Assay [1] relates to RBL-2H3. Kind of assay: Antiallergic activity against antigen-IgE-mediated degranulation in rat RBL2H3 cells assessed as inhibition of DNP-BSA-induced beta-hexosaminidase release preincubated for 10 mins before DNP-BSA challenge measured after 10 mins. A digest of the protocol: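 Test sample was added to each RBL-2H3 well 10 min before DNP-BSA challenge. β-Hexosaminidase released into the medium was determined 10 min after challenge.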

For assay [2], the system named is RBL-2H3. In words: Antiallergic activity against antigen-IgE-mediated degranulation in rat RBL2H3 cells assessed as inhibition of DNP-BSA-induced TNFalpha release preincubated for 10 mins before DNP-BSA challenge measured after 4 hrs. The essentials:
(§1)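 Test sample was added to each RBL-2H3 well 10 min before DNP-BSA challenge. TNF-α and IL-4 released into the medium were measured 4 h after challenge.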

Assay [3] has as its system RBL-2H3. Kind of assay: Antiallergic activity against antigen-IgE-mediated degranulation in rat RBL2H3 cells assessed as inhibition of DNP-BSA-induced IL4 release preincubated for 10 mins before DNP-BSA challenge measured after 4 hrs. The essentials:
as §1

Counter-ions that a name gives are not always drawn.

Usually IC50 stands for the concentration that inhibits the measured activity by half.

With `C=CC(=O)Oc1ccc(C(OC(=O)C=C)c2ccccc2)cc1` (stereo unspecified), the half-maximal inhibitory concentration (IC50) in the assay on RBL-2H3 [1] is 28 µM.
Still for that read-out and setting: with `CC(=O)Oc1ccc(C(OC(=O)C(C)(C)C)c2ccccc2)cc1` (stereo unspecified) the figure was 36 µM; with `CC(=O)Oc1ccc(C(OC(C)=O)c2ccccc2)cc1` (stereo unspecified), 14 µM; with `CCC(=O)Oc1ccc(C(OC(=O)CC)c2ccccc2)cc1` (stereo unspecified), 38 µM.
Same read-out and setting: as for `CC(C)C(=O)Oc1ccc(C(OC(=O)C(C)C)c2ccccc2)cc1` (stereo unspecified), the figure is over 100 µM.
In the case of `COC(=O)OC(c1ccccc1)c1ccc(OC(C)=O)cc1` (stereo unspecified), the IC50 in the assay with RBL-2H3 [2] stood at 11 µM; in the assay on RBL-2H3 [3], 12 µM; with RBL-2H3 [1], 6.5 µM.
In the same order, the values of `CC(=O)Oc1ccc(C(OC(=O)c2ccccc2)c2ccccc2)cc1` (stereo unspecified) are 28 µM, 23 µM and 17 µM.
For `COC(=O)Oc1ccc(C(OC(=O)OC)c2ccccc2)cc1` (stereo unspecified), the IC50 in the assay on RBL-2H3 [1] was determined as 18 µM.
The same measure, in the same setting: as for `O=COc1ccc(C(OC=O)c2ccccc2)cc1` (stereo unspecified), the figure is over 100 µM; as for `CC(=O)Oc1ccc(C(O)c2ccccc2)cc1` (stereo unspecified), over 100 µM.
Same read-out and setting: as for `CC(=O)Oc1ccc(C(OC(=O)C(C)C)c2ccccc2)cc1` (stereo unspecified), the figure is 27 µM; as for `CN1CCC(=C2c3ccccc3CC(=O)c3sccc32)CC1` [KETOTIFEN FUMARATE], 158 µM.

The values above are taken from ChEMBL document CHEMBL1136910, “Acetoxybenzhydrols as highly active and stable analogues of 1'S-1'-acetoxychavicol, a potent antiallergic principal from Alpinia galanga” (Bioorg Med Chem Lett, 2009).
